{"data": "Results gathered from unrelated publications", "target": "Serine/threonine-protein kinase PAK 3 (PAK3, Homo sapiens, UniProt O75914)", "note": "Compare with care: the assays were run in different laboratories."}
{"SMILES": "F[C@@H]1CCN(c2nccc(-c3cnn4ncccc34)n2)C1", "test": "binding", "conditions": "1 µM", "remaining binding [%]": 100}
{"SMILES": "CNC(=O)[C@@H]1CC[C@@H](n2c(-c3ccc4cnccc4c3)nc3ccc(C(=O)NCc4cccc(C(N)=O)c4)cc32)C1", "test": "binding, competition with immobilised ligand", "conditions": "1 µM", "remaining binding [%]": 95}
{"SMILES": "CCS(=O)(=O)c1cc2cc(C[C@](O)(CC(C)(C)c3ccc(F)cc3C(N)=O)C(F)(F)F)[nH]c2cn1", "test": "cell-free assay, competition with immobilised ligand", "conditions": "1 µM", "remaining binding [%]": 100}
{"SMILES": "O=C(c1ccc(Nc2ncc(Cl)c(-c3ccc(Cl)s3)n2)cc1)N1CCC(N2CCCC2)CC1", "test": "binding, competition with immobilised ligand", "conditions": "1 µM", "remaining binding [%]": 38}
{"SMILES": "c1cncc(-c2cccc(Nc3nccc(NC4CCCCC4)n3)c2)c1", "test": "binding, competition with immobilised ligand", "conditions": "10 µM", "remaining binding [%]": 38}
{"SMILES": "C[C@@H](c1ccc(-n2cnc3c(N)ncnc32)cc1)N1CCc2nn(C)c(Cc3ccccc3)c2C1=O", "test": "binding, competition with immobilised ligand", "conditions": "0.1 µM", "remaining binding [%]": 71}
{"SMILES": "CN(C)c1nccc(-c2cnn3ncccc23)n1", "test": "binding", "conditions": "1 µM", "remaining binding [%]": 100}
{"SMILES": "O=C(Nc1ccc(Oc2ccc(F)cc2)cc1)N1CCc2ncccc2[C@H]1c1ccc(F)cc1", "test": "cell-free assay, competition with immobilised ligand", "conditions": "1 µM", "remaining binding [%]": 100}
{"SMILES": "N[C@@H]1CCN(c2nccc(-c3cnn4ncccc34)n2)C1", "test": "binding", "conditions": "1 µM", "remaining binding [%]": 99}
{"SMILES": "CCC(=N\\O)/C(C)=C/c1ccc(F)cc1", "test": "cell-free assay, competition with immobilised ligand", "conditions": "1 µM", "remaining binding [%]": 89}
{"SMILES": "Cc1cnc(Nc2ccc(C(=O)N3CCC(N4CCCC4)CC3)cc2)nc1-c1cc2ccccc2s1", "test": "binding, competition with immobilised ligand", "conditions": "1 µM", "remaining binding [%]": 23}
{"SMILES": "Nc1ncc2c(n1)-c1c([nH]c3ccc(C#CC4CC4)cc13)CCCC2", "test": "binding, competition with immobilised ligand", "conditions": "1 µM", "remaining binding [%]": 90}
{"SMILES": "O=C1NC(c2ccccn2)Sc2ccccc21 (stereo not drawn)", "test": "cell-free assay, competition with immobilised ligand", "conditions": "1 µM", "remaining binding [%]": 83}
{"SMILES": "COc1ccnn2ncc(-c3ccnc(N(C)C)n3)c12", "test": "binding", "conditions": "1 µM", "remaining binding [%]": 100}
{"SMILES": "COc1ncc2cc3ccccc3nc2c1C#N", "test": "cell-free assay, competition with immobilised ligand", "conditions": "5 µM", "remaining binding [%]": 100}
{"SMILES": "O=C(NCCCN1CCOCC1)c1ccc(Nc2ncc(Cl)c(-c3ccc(Cl)s3)n2)cc1", "test": "binding, competition with immobilised ligand", "conditions": "1 µM", "remaining binding [%]": 77}
{"SMILES": "CN(CCCC(F)(F)F)c1nccc(-c2cnn3ncccc23)n1", "test": "binding", "conditions": "1 µM", "remaining binding [%]": 100}
{"SMILES": "CS(=O)(=O)NCC[C@H](NC(=O)c1cncc2c1cnn2-c1ccc(F)cc1)c1ccnc(S(C)(=O)=O)c1", "test": "cell-free assay, competition with immobilised ligand", "conditions": "1 µM", "remaining binding [%]": 100}
{"SMILES": "O=C(Nc1c[nH]nc1C(=O)NC1CCNCC1)c1cc(F)cc(F)c1", "test": "binding, competition with immobilised ligand", "conditions": "1 µM", "remaining binding [%]": 98}
{"SMILES": "C[C@@H]1CCN(c2nccc(-c3cnn4ncccc34)n2)C1", "test": "binding", "conditions": "1 µM", "remaining binding [%]": 85}
{"SMILES": "COc1ccc2c(c1)O[C@H](c1ccc(OC)c(OC)c1)C[C@@H]2NC(=O)C1(c2ccc3c(c2)OC(F)(F)O3)CC1", "test": "cell-free assay, competition with immobilised ligand", "conditions": "1 µM", "remaining binding [%]": 100}
